Measurements from ChEMBL document CHEMBL1125646, “Potential antipsychotic agents. 9. Synthesis and stereoselective dopamine D-2 receptor blockade of a potent class of substituted (R)-N-[(1-benzyl-2-pyrrolidinyl)methyl]benzamides. Relations to other side chain congeners” (J Med Chem, 1991).

Columns and labels:
[1] = molecular target: T1, D(2) dopamine receptor (Rattus norvegicus, UniProt P61169); test: Inhibition of [3H]spiperone binding to rat striatal dopamine receptor D2 was determined in vitro
How it was run: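 Rat striatal membranes in 0.05 M Tris-HCl pH 7.6 with 0.1% ascorbic acid and salts, at 5 mg wet weight/mL. Incubated with [3H]spiperone at 37 °C for 10 min. Nonspecific binding defined with 1 μM (+)-butaclamol. Bound ligand separated by glass-fibre filtration and counted by liquid scintillation. IC50 by log-logit regression.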

[2] = tested on: Rattus norvegicus; test: Block of apomorphine-induced response measured as hyperactivity injected ip 60 min prior to apomorphine hydrochloride(1 mg/kg, sc); assay type: functional
How it was run: (§1)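 Male Sprague-Dawley rats (270–325 g). Compounds in saline or acetic acid/water given ip (5 ml/kg) 60 min before apomorphine HCl 1 mg/kg sc into neck. […] At least six dose levels, 6–8 rats each. ED50 by regression with Fieller's theorem 95% confidence limits.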

[3] = molecular target: T1, D(2) dopamine receptor; test: Inhibition of [3H]raclopride binding to rat striatal dopamine receptor D2
How it was run: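 Rat striatal membranes were homogenised in 0.05 M Tris-HCl pH 7.6, washed by centrifugation, then resuspended with 0.1% ascorbic acid and salts at 5 mg original wet weight/mL. Nonspecific binding was set with 1 μM (+)-butaclamol. Filtration on glass-fibre filters, scintillation counting. Ki by nonlinear regression (LIGAND), Cheng–Prusoff, all experiments pooled.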

[4] = tested on: Rattus norvegicus; test: Block of apomorphine-induced response measured as stereotypies injected ip 60 min prior to apomorphine hydrochloride(1 mg/kg, sc); assay type: functional; how it was run: as §1
[5] = species: Rattus norvegicus; test: The catalepsy was measured in rat by using bar test; assay type: functional
How it was run: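 Horizontal bar 7 cm high, 1.5 cm diameter. Rat forepaws placed over it at 20, 40, 60, 90, 120 and 240 min after ip dosing. Descent latency timed, 60 s cutoff. Cataleptic = mean over 15 s from the three longest latencies. Saline controls included.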

[6] = tested on: Rattus norvegicus; test: Block of apomorphine-induced response measured as hypothermia injected ip 30 min prior to apomorphine hydrochloride(1 mg/kg, sc); assay type: functional
How it was run: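 Male Sprague-Dawley rats (200–250 g) housed at 21 ± 0.5 °C, groups of n = 6, given saline or compound ip 30 min before apomorphine HCl 1 mg/kg sc. Rectal core temperature taken before dosing, before apomorphine and 15 min after it. Changes are percent of control mean.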

[7] = Rattus norvegicus, read-out: ED50

T1 sequence (P61169 whole entry): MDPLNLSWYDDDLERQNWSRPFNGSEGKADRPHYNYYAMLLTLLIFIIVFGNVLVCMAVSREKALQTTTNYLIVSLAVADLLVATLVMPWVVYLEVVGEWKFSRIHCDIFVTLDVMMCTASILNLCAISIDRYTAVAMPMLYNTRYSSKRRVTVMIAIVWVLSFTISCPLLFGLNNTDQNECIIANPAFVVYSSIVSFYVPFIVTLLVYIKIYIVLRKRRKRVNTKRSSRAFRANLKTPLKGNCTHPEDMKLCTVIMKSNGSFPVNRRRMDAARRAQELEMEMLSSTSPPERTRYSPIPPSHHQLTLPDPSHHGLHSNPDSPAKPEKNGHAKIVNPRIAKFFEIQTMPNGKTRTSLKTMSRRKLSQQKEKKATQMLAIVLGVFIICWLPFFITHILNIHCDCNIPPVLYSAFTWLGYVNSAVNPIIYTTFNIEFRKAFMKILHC

COc1cc(Br)c(OC)c(C(=O)NC[C@H]2CCCN2Cc2ccccc2)c1OC was tested, and the IC50 [1] was 1860 nM.
For COc1c(Cl)cc(Cl)c(OC)c1C(=O)NC1CCN(Cc2ccccc2)CC1, the IC50 [1] was 3450 nM.
COc1c(Cl)cc(Cl)c(O)c1C(=O)NC1CCN(Cc2ccccc2)CC1 was tested, and the IC50 [1] was 5.4 nM.
Compound COc1cc(Br)c(O)c(C(=O)NC[C@H]2CCCN2Cc2ccc(F)cc2)c1OC has an ED50 [2, 7] of 1.5 µmol/kg, a Ki [3] of 0.19 nM and an ED50 [4, 7] of 2.4 µmol/kg. It also gave an ED50 [5] of 13 µmol/kg and an ED50 [6] of 1.3 µmol/kg.
In the case of CCc1cc(Cl)c(OC)c(C(=O)NC2CCN(Cc3ccccc3)CC2)c1O, the IC50 [1] is reported as 9.4 nM.
With COc1cc(Br)cc(C(=O)NC[C@H]2CCCN2Cc2ccc(F)cc2)c1OC the IC50 [1] was 0.65 nM.
With COc1ccc(Br)c(O)c1C(=O)NC1CCN(Cc2ccccc2)CC1 the IC50 [1] was 41 nM.
CCN1CCC[C@H]1CNC(=O)c1cccc(OC)c1OC gave an IC50 [1] of 52 nM.
COc1ccc(Br)c(O)c1C(=O)NCC1CCCN1Cc1ccccc1 (single isomer, unassigned) gave an ED50 [2] greater than 80 µM/kg, an ED50 [4] greater than 80 µM/kg and an IC50 [1] of 2680 nM.
In the case of CCN1CCC[C@H]1CNC(=O)c1c(O)c(Br)cc(OC)c1OC, the ED50 [5] is reported as 0.13 µmol/kg.
Compound COc1ccc(Br)c(O)c1C(=O)NCC1CCCN1Cc1ccccc1 (racemic) has an IC50 [1] of 36 nM.
With CCN1CCC[C@H]1CNC(=O)c1c(OC)ccc(Br)c1O the ED50 [5] was 1 µmol/kg and the ED50 [6] was 0.6 µmol/kg.
COc1cccc(C(=O)NC[C@H]2CCCN2Cc2ccccc2)c1OC was tested, and the IC50 [1] was 21 nM.
Work on COc1cc(Br)c(OC)c(C(=O)NC[C@H]2CCCN2Cc2ccc(F)cc2)c1O yielded an IC50 [1] of 124 nM.
In the case of COc1c(Cl)cc(Cl)c(OC)c1C(=O)NC[C@H]1CCCN1Cc1ccc(F)cc1, the IC50 [1] is reported as 2380 nM.
Compound CCN1CCC[C@H]1CNC(=O)c1c(O)c(Cl)cc(Cl)c1OC [RACLOPRIDE] has an ED50 [5] of 10 µmol/kg.
Compound COc1c(Cl)cc(Cl)c(O)c1C(=O)NC[C@H]1CCCN1Cc1ccc(F)cc1 has an IC50 [1] of 21 nM.
COc1cccc(C(=O)NC2CCN(Cc3ccccc3)CC2)c1OC showed an IC50 [1] of 6.3 nM.
Work on COc1ccc(Br)c(O)c1C(=O)NC[C@H]1CCCN1Cc1ccc(F)cc1 yielded an ED50 [2, 7] of 2 µmol/kg, a Ki [3] of 0.43 nM and an ED50 [4, 7] of 13.2 µmol/kg. For the same compound, the IC50 [1] was 28 nM, the ED50 [5] was 27 µmol/kg and the ED50 [6] was 1.7 µmol/kg.
With COc1cc(Br)c(OC)c(C(=O)NC[C@H]2CCCN2Cc2ccc(F)cc2)c1OC the IC50 [1] was 2210 nM.
Compound COc1ccc(Br)c(O)c1C(=O)NC[C@H]1CCCN1Cc1ccccc1 has an ED50 [2] of 5.6 µM/kg, a Ki [3] of 0.8 nM and an ED50 [4] of 18.6 µM/kg. For the same compound, the IC50 [1] was 18 nM.
With CCc1cc(Cl)c(OC)c(C(=O)NC[C@H]2CCCN2Cc2ccc(F)cc2)c1O the IC50 [1] was 29 nM.
With COc1cc(Br)cc(C(=O)NC[C@H]2CCCN2Cc2ccccc2)c1OC the ED50 [2, 7] was 1.2 µmol/kg, the Ki [3] was 0.024 nM and the ED50 [4, 7] was 1.4 µmol/kg. The IC50 [1] was 1.4 nM.
CCN1CCC[C@H]1CNC(=O)c1cc(Br)cc(OC)c1OC showed a Ki [3] of 0.018 nM, an ED50 [5] of 0.39 µmol/kg and an ED50 [6] of 0.005 µmol/kg.
Work on CCN1CCC[C@H]1CNC(=O)c1c(OC)c(Cl)cc(Cl)c1OC yielded an IC50 [1] greater than 10000 nM.
COc1cc(Br)c(O)c(C(=O)NC2CCN(Cc3ccccc3)CC2)c1OC was tested, and the IC50 [1] was 0.36 nM.
With COc1cc(Br)cc(C(=O)NC[C@@H]2CCCN2Cc2ccc(F)cc2)c1OC the IC50 [1] was 126 nM.
